Assay results reported in ChEMBL document CHEMBL5303300, “EUbOPEN Chemogenomics Library - Multiplex” (2023).
“And” between values parts separate entries of the source, which are not always exact repeats. Equal entries are not always repeated.

Tested on: U2OS
Experiment: Multiplex assay against U2OS
Assay type: toxicity, cell-based
Conditions: human, number of replicates 2
How it was run: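 Values for tubulin, mitochondrial-mass and membrane-permeability phenotypes are per cents of cells with healthy nuclei. These cells were identified by CellPathfinder machine-learning gating of live cells that had been stained at seeding with Hoechst33342, BioTracker Green Microtubule Cytoskeleton Dye, MitoTracker Red and Annexin V Alexa Fluor 680 and imaged on a CQ1 microscope at 37°C and 5% CO2 after compound addition. The gating first set Hoechst high-intensity objects apart from normal cells, then split normal cells into healthy, pyknosed or fragmented nuclei, and pyknosed cells into mitotic or apoptotic.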

[1] = 12 h, 1 µM, compound concentration 1 uM
[2] = 12 h, 10 µM, compound concentration 10 uM
[3] = 24 h, 1 µM, compound concentration 1 uM
[4] = 24 h, 10 µM, compound concentration 10 uM
[5] = 48 h, 1 µM, compound concentration 1 uM
[6] = 48 h, 10 µM, compound concentration 10 uM

**Q.** Which “Population Apoptotic (%)” value [1] does the source give for CS(=O)(=O)c1ccc(C(=O)Nc2cccc(COc3ccc(Br)cc3CN3CC[C@H](O)C3)c2)cc1.O=CO here?
**A.** 100% and 72%

**Q.** And the “Population Fragmented Nuclei (%)” value [1]?
**A.** 8% and 2%

**Q.** What about the “Population Healthy Nuclei (%)” value [1] of the same compound?
**A.** 84% and 83%

**Q.** And the “Population Hoechst High Intensity Objects (%)” value [1]?
**A.** 0%

**Q.** And the “Population Normal (%)” value [1]?
**A.** 100%

**Q.** And the “Population Apoptotic (%)” value [2]?
**A.** 100% and 70%

**Q.** What about the “Population Healthy Nuclei (%)” value [2] of the same compound?
**A.** 68% and 78%

**Q.** What about the “Population Hoechst High Intensity Objects (%)” value [2] of the same compound?
**A.** 0%

**Q.** What about the “Population Normal (%)” value [2] of the same compound?
**A.** 100% and 99%

**Q.** What about the “Population Apoptotic (%)” value [3] of the same compound?
**A.** 50%

**Q.** What about the “Population Fragmented Nuclei (%)” value [3] of the same compound?
**A.** 4% and 3%

**Q.** And the “Population Healthy Nuclei (%)” value [3]?
**A.** 85% and 86%

**Q.** What about the “Population Hoechst High Intensity Objects (%)” value [3] of the same compound?
**A.** 0%

**Q.** And the “Population Mitotic Cells (%)” value [3]?
**A.** 50% and 31%

**Q.** What about the “Population Normal (%)” value [3] of the same compound?
**A.** 100% and 99%

**Q.** And the “Population Apoptotic (%)” value [4]?
**A.** 88% and 75%

**Q.** What about the “Population Healthy Nuclei (%)” value [4] of the same compound?
**A.** 58% and 73%

**Q.** What about the “Population Hoechst High Intensity Objects (%)” value [4] of the same compound?
**A.** 0%

**Q.** And the “Population Mitotic Cells (%)” value [4]?
**A.** 11% and 24%

**Q.** What about the “Population Normal (%)” value [4] of the same compound?
**A.** 100%

**Q.** And the “Population Apoptotic (%)” value [5]?
**A.** 54% and 76%

**Q.** What about the “Population Fragmented Nuclei (%)” value [5] of the same compound?
**A.** 4% and 1%

**Q.** What about the “Population Healthy Nuclei (%)” value [5] of the same compound?
**A.** 84% and 89%

**Q.** And the “Population Hoechst High Intensity Objects (%)” value [5]?
**A.** 0%

**Q.** What about the “Population Mitotic Cells (%)” value [5] of the same compound?
**A.** 45% and 23%

**Q.** And the “Population Normal (%)” value [5]?
**A.** 100% and 99%

**Q.** What about the “Population Apoptotic (%)” value [6] of the same compound?
**A.** 75% and 80%

**Q.** And the “Population Healthy Nuclei (%)” value [6]?
**A.** 54% and 69%

**Q.** And the “Population Hoechst High Intensity Objects (%)” value [6]?
**A.** 0%

**Q.** What about the “Population Mitotic Cells (%)” value [6] of the same compound?
**A.** 25% and 19%

**Q.** What about the “Population Normal (%)” value [6] of the same compound?
**A.** 100% and 99%
